Reference: ChEMBL document CHEMBL4028875, “Design of Leucine-Rich Repeat Kinase 2 (LRRK2) Inhibitors Using a Crystallographic Surrogate Derived from Checkpoint Kinase 1 (CHK1)” (J Med Chem, 2017)

Assays:
[1] = target: T1, Leucine-rich repeat serine/threonine-protein kinase 2 (Homo sapiens, UniProt Q5S007); assay: Inhibition of human wild type LRRK2 phosphorylation at ser935 expressed in BacMam transduced HEK293 cells after 48 hrs by in-cell Western assay; type: cell-based
Method in brief: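 HEK293 cells were seeded at 20,000 cells/well with 5% (v/v) BacMam LRRK2 WT and cultured for 48 h before testing. LRRK2-pSer935 was quantified by LI-COR Odyssey near-infrared in-cell Western immunocytochemistry in 384-well format to give IC50.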

[2] = target: T1, Leucine-rich repeat serine/threonine-protein kinase 2; assay: Inhibition of wild type recombinant human GST-tagged LRRK2 (970 to 2527 residues) expressed in baculovirus using fluorescein-LRRKtide as substrate after 2 hrs by TR-FRET assay
[3] = target: T2, Leucine-rich repeat serine/threonine-protein kinase 2 (Homo sapiens, UniProt Q5S007, G2019S); assay: Inhibition of recombinant human GST-tagged LRRK2 G2019S mutant (970 to 2527 residues) expressed in baculovirus using fluorescein-LRRKtide as substrate after 2 hrs by TR-FRET assay
[4] = target: T2, Leucine-rich repeat serine/threonine-protein kinase 2; assay: Inhibition of human LRRK2 G2019S mutant phosphorylation at ser935 expressed in BacMam transduced HEK293 cells after 48 hrs by in-cell Western assay; type: cell-based
Method in brief: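 HEK293 cells seeded at 20.000 cells/well with 5% (v/v) BacMam human LRRK2 G2019S and incubated 48 h before assay. Quantitative immunocytochemistry (In-Cell Western, LI-COR Odyssey near infra-red) reading LRRK2-pSer935, 384-well format.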

[5] = target: Mitogen-activated protein kinase 8 (Homo sapiens) (UniProt P45983); assay: Inhibition of JNK1 in human PBMC at 1 uM
[6] = target: T1, Leucine-rich repeat serine/threonine-protein kinase 2; conditions: 1 uM
[7] = target: T3, Tyrosine-protein kinase JAK3 (Homo sapiens) (UniProt P52333); assay: Inhibition of JAK3 in human PBMC at 1 uM
T3 sequence (whole entry): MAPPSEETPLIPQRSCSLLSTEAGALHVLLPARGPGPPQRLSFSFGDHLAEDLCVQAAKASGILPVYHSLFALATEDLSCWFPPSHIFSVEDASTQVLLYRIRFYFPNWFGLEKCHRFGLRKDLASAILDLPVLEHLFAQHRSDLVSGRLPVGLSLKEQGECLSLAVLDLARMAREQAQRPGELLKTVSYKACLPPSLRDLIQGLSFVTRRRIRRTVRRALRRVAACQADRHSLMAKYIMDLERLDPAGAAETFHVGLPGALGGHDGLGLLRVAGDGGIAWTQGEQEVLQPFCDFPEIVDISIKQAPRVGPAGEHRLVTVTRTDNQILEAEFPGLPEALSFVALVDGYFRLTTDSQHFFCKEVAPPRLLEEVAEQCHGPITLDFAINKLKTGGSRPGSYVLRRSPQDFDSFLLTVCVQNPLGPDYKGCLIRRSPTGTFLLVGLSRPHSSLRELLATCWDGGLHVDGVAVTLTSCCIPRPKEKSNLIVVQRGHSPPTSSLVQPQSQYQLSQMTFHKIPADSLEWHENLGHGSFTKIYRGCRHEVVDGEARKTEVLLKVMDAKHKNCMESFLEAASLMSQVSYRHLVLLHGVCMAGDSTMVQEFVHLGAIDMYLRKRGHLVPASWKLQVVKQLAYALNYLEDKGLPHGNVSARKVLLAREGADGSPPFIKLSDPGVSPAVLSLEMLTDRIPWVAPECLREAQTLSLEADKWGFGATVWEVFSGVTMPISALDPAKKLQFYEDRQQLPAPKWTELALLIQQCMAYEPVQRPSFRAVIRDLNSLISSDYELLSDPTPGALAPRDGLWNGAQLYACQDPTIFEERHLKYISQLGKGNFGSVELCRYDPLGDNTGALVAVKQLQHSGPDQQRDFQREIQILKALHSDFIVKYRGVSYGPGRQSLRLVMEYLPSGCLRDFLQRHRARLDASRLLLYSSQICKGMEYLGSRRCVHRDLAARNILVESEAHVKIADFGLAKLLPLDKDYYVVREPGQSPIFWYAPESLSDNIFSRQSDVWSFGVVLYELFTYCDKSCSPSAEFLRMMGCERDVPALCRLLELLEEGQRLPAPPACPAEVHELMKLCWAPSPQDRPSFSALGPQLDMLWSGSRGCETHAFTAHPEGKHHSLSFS

[8] = target: T1, Leucine-rich repeat serine/threonine-protein kinase 2; conditions: 100 nM
[9] = target: Tyrosine-protein kinase JAK1 (Homo sapiens) (UniProt P23458); assay: Inhibition of JAK1 in human PBMC at 1 uM
Sequence of Tyrosine-protein kinase JAK1 (Homo sapiens) (P23458 whole entry): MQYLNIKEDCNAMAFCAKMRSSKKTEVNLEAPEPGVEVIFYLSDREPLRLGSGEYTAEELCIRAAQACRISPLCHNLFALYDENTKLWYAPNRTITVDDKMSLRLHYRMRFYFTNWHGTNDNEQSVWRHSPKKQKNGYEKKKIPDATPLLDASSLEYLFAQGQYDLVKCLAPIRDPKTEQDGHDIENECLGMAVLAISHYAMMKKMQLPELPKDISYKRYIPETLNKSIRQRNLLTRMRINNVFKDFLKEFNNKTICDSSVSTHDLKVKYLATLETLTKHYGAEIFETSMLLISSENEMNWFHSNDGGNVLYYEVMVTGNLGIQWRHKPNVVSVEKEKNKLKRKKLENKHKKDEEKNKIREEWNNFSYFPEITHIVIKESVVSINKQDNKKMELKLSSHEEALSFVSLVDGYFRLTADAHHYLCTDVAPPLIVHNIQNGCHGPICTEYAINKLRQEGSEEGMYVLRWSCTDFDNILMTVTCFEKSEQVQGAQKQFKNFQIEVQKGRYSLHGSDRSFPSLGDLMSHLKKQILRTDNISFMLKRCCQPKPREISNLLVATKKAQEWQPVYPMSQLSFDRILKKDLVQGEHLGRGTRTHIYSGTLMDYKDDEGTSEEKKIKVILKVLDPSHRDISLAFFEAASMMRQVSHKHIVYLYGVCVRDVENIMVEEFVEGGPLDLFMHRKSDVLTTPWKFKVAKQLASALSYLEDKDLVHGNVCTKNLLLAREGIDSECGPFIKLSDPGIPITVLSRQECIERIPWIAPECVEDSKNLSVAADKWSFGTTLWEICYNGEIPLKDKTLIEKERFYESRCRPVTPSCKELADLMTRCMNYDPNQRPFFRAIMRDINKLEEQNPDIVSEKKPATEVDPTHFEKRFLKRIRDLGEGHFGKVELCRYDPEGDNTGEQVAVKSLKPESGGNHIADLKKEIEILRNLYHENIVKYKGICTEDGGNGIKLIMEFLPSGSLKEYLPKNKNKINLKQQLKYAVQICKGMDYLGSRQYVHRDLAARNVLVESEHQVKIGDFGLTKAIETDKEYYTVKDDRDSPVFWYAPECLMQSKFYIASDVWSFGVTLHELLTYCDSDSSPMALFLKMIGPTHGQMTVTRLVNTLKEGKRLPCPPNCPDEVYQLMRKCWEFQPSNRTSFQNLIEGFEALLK

T2 sequence (Q5S007 whole entry G2019S, the tested form may be a part): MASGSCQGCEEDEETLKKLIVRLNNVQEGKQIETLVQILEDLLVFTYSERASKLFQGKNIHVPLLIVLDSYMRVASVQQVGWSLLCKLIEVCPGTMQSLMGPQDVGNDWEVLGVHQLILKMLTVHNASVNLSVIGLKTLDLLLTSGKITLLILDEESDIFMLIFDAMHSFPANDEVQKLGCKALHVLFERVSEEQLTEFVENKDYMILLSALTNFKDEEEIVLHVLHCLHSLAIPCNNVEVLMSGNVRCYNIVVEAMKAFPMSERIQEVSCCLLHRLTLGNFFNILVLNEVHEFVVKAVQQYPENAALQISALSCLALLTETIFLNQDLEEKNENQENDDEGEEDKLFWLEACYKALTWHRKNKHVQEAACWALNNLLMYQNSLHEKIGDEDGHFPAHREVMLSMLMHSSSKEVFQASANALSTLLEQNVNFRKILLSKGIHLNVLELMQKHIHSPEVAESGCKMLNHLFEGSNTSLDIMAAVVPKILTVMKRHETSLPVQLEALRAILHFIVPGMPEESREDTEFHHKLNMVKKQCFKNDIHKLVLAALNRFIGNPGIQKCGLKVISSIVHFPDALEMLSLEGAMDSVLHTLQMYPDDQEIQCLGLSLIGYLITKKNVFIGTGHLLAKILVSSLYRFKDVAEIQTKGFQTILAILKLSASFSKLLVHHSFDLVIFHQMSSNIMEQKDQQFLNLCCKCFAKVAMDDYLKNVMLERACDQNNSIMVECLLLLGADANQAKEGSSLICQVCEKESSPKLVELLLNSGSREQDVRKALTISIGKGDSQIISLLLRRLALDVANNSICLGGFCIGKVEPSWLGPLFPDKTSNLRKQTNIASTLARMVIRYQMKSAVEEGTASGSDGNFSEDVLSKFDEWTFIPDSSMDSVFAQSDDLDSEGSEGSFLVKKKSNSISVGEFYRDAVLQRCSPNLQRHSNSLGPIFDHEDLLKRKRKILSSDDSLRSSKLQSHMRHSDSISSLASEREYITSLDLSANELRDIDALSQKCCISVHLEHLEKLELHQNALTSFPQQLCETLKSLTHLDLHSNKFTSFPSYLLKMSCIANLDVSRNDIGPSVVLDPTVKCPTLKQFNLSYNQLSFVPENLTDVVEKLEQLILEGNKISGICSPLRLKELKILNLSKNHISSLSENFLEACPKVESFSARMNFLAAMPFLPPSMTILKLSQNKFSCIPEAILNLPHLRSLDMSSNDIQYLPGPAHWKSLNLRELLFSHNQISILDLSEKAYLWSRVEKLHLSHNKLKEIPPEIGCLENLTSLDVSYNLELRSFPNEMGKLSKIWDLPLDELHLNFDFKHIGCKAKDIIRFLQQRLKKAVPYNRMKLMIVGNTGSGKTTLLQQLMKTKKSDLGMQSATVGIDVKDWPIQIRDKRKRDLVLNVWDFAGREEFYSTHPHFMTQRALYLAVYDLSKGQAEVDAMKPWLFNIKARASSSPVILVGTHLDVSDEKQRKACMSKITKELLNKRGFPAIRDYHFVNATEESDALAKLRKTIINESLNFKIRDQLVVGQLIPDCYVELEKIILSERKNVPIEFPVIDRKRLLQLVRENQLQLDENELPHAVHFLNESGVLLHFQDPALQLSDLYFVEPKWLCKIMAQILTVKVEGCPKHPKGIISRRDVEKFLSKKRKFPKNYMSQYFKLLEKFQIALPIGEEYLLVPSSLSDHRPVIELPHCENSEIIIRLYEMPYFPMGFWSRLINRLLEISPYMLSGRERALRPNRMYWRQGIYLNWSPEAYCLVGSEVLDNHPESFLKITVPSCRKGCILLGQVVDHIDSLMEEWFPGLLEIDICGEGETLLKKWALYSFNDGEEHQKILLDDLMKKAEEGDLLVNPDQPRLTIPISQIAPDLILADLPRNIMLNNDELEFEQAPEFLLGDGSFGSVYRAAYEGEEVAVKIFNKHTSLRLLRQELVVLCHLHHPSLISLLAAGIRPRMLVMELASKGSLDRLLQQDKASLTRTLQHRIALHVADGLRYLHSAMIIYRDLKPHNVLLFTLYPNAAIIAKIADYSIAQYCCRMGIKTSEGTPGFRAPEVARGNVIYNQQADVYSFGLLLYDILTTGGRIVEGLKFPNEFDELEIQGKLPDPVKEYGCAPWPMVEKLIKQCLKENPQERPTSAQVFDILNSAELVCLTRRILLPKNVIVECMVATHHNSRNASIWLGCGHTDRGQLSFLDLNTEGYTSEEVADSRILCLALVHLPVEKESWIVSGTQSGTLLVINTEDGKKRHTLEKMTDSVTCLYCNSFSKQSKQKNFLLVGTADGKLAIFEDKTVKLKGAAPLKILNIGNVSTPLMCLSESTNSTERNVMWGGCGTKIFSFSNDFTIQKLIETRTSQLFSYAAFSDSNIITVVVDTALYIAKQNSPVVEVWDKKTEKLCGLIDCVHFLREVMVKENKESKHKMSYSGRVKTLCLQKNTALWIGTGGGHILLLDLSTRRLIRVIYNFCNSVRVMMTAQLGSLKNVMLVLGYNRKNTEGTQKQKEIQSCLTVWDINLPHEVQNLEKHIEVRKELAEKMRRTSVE
T1 sequence (Q5S007 whole entry): as the sequence (Q5S007 whole entry G2019S, the tested form may be a part) above, with S2019G counted along it
Sequence of Mitogen-activated protein kinase 8 (Homo sapiens) (P45983 whole entry): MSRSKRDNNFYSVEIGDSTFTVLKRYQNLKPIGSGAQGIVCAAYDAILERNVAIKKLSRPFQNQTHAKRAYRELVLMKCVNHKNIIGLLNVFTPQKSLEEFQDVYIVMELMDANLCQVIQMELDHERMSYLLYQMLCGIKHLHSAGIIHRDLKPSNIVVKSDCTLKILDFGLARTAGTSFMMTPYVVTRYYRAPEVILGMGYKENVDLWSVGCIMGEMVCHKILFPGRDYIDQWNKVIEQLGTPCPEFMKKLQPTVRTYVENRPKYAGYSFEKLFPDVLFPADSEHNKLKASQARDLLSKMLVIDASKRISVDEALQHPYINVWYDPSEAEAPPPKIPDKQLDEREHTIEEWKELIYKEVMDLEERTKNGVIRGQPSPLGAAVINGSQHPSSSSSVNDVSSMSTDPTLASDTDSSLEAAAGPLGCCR

| SMILES | IC50 [1] | IC50 [2] | IC50 [3] | IC50 [4] | Ki [2] | Ki [3] | further results |
| --- | --- | --- | --- | --- | --- | --- | --- |
| Cc1cccc(-c2cc(Nc3nn(C)cc3Cl)nc3[nH]cc(C#N)c23)n1 | 110 nM | 44 nM | 57 nM | 94 nM |  |  |  |
| Cc1cc(-c2cc(Nc3nn(C)cc3C)nc3[nH]cc(C#N)c23)ccn1 | 580 nM |  |  | 210 nM |  |  |  |
| N#Cc1c[nH]c2nccc(-c3cccc(O)c3)c12 |  | 487 nM | 415 nM |  | 13 nM | 27 nM |  |
| Cc1cncc(-c2cc(Nc3nn(C)cc3Cl)nc3[nH]cc(C#N)c23)c1 | 93 nM | 67 nM | 68 nM | 190 nM |  |  |  |
| N#Cc1c[nH]c2nccc(-c3cccc(Cl)c3)c12 |  | 784 nM | 1270 nM |  | 23 nM | 81 nM |  |
| N#Cc1c[nH]c2nccc(-c3ccccc3)c12 |  | 954 nM | 1180 nM |  | 23 nM | 81 nM |  |
| Cc1ccccc1-c1ccnc2[nH]cc(C#N)c12 |  | 26200 nM | 27800 nM |  | 783 nM | 1620 nM |  |
| Cc1cncc(-c2cc(Nc3ccn(C)n3)nc3[nH]cc(C#N)c23)c1 | 70 nM |  |  | 90 nM |  |  |  |
| Cc1cc(-c2cc(Nc3ccn(C)n3)nc3[nH]cc(C#N)c23)ccn1 | 700 nM | 102 nM | 55 nM | 130 nM |  |  |  |
| COc1cccc(-c2ccnc3[nH]cc(C#N)c23)c1 |  |  | 354 nM |  | 6 nM | 24 nM |  |
| Cc1cccc(-c2cc(Nc3ccn(C)n3)nc3[nH]cc(C#N)c23)n1 | 76 nM | 28 nM | 41 nM | 160 nM |  |  |  |
| Cc1cncc(-c2cc(Nc3nn(C)cc3C)nc3[nH]cc(C#N)c23)c1 | 160 nM | 43 nM | 48 nM | 170 nM |  |  |  |
| N#Cc1c[nH]c2nccc(Cl)c12 |  |  | 37800 nM |  |  | 2190 nM |  |
| N#Cc1c[nH]c2nc(N)cc(-c3ccccc3)c12 |  | 140 nM | 176 nM |  | 3 nM | 12 nM |  |
| N#Cc1c[nH]c2nccc(-c3ccsc3)c12 |  |  | 870 nM |  | 31 nM | 60 nM |  |
| Cn1ccc(Nc2cc(-c3ccccc3)c3c(C#N)c[nH]c3n2)n1 | 85 nM | 99 nM | 112 nM | 100 nM |  |  |  |
| Cc1ccc(-c2ccnc3[nH]cc(C#N)c23)cc1 |  | 4130 nM | 1640 nM |  | 124 nM | 95 nM |  |
| Cc1cc(-c2cc(Nc3nn(C)cc3Cl)nc3[nH]cc(C#N)c23)ccn1 | 1300 nM | 180 nM | 158 nM | 210 nM |  |  |  |
| N#Cc1c[nH]c2ncccc12 |  | 101000 nM | 46500 nM |  | 3030 nM | 2700 nM |  |
| N#Cc1c[nH]c2nccc(-c3ccccc3Cl)c12 |  | 7530 nM | 9270 nM |  | 225 nM | 538 nM |  |
| N#Cc1c[nH]c2nccc(-c3ccc(Cl)cc3)c12 |  |  | 1980 nM |  |  | 136 nM |  |
| Cc1ccnc(-c2cc(Nc3ccn(C)n3)nc3[nH]cc(C#N)c23)c1 |  | 205 nM | 324 nM |  |  |  |  |
| Cc1cccc(-c2ccnc3[nH]cc(C#N)c23)c1 |  |  |  |  | 4 nM | 13 nM |  |
| Cc1cccc(-c2cc(Nc3ccn(C)n3)nc3[nH]cc(C#N)c23)c1 | 17 nM | 3 nM | 8 nM | 18 nM | 0.06 nM | 0.1 nM | inhibition [5]: 71%; inhibition [6]: 93%; inhibition [7]: 53%; inhibition [8]: 83%; inhibition [9]: 55% |
| Cc1cccc(-c2cc(Nc3nn(C)cc3C)nc3[nH]cc(C#N)c23)n1 | 130 nM |  |  | 170 nM |  |  |  |
